# How the values were obtained:
# [1] = target: Melanin-concentrating hormone receptor 1 (Rattus norvegicus, UniProt P97639); experiment: Binding affinity to rat MCHR1
# Rattus norvegicus [2] = experiment: Antiobesity activity in pair-fed DIO Sprague-Dawley rat model assessed as reduction in body weight at 1 mg/kg, po qd for 28 days relative to vehicle control; type: functional; parameters: scale not given: the % may be the effect or the level left
# Method in brief: (§1)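 Obese male SD rats on diet-induced obesity, 8/group, dosed orally once daily for 28 days with phosphate prodrug (0.03–3 mg/kg parent) in 14% propylene glycol/1% Tween/85% water; rimonabant 10 mg/kg control; pair-fed groups matched to 1 and 3 mg/kg intake; body weight and food measured daily, % change versus vehicle.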
# [3] = Protein binding in Sprague-Dawley rat plasma at 10 mg/kg, po qd for 4 days; type: ADME, organism-based; conditions: read-out: PPB
# [4] = Cardiotoxicity in anesthetized rabbit assessed as prolongation of QRS intervals up to plasma concentration of 38 uM; type: toxicity, Oryctolagus cuniculus
# Method in brief: (§2)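 Anesthetized rabbits given compound to plasma concentrations up to 38 µM; QT and QRS duration, mean arterial blood pressure and heart rate recorded.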
# [5] = Metabolic stability in rat liver microsomes assessed as compound remaining at 3 uM measured after 10 min; type: ADME; conditions: read-out: Stability
# Method in brief: (§3)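 Test compound at 3.0 µM incubated with liver microsomes for 10 minutes; read-out is percent of parent remaining.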
# [6] = Displacement of [Phe13,125I]Tyr19]-MCH from human MCHR1 E4Q/A5T double mutant expressed in HEK293 cells by TopCount scintillation counting method; type: cell-based
# Rattus norvegicus [7] = experiment: Antiobesity activity in pair-fed DIO Sprague-Dawley rat model assessed as reduction in body weight at 3 mg/kg, po qd for 28 days relative to vehicle control; type: functional; parameters: scale not given: the % may be the effect or the level left; method in brief: as §1
# [8] = Mutagenic activity in Salmonella typhimurium by Ames test; type: toxicity; conditions: salmonella enterica subsp. enterica serovar typhimurium
# [9] = Clearance in dog at 1 mg/kg, iv; type: ADME, organism-based, Canis lupus familiaris; conditions: in vivo
# Method in brief: (§4)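 Rats, dogs and cynomolgus monkeys, n = 3: parent 1 mg/kg i.v. in PEG400:DMAC:water (70:5:25), or phosphate prodrug 10 mg/kg oral in Methocel:Tween80:water (0.5:0.1:99.4); plasma parent compound, Cmax, Tmax, AUC0-∞, half-life, clearance, Vss and bioavailability derived.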
# Homo sapiens [10] = organism: Homo sapiens; experiment: Inhibition of sodium channel (unknown origin) at 10 uM and 4 Hz
# [11] = Metabolic stability in mouse liver microsomes assessed as compound remaining at 3 uM measured after 10 min; type: ADME; conditions: read-out: Stability; method in brief: as §3
# [12] = AUC in cynomolgus monkey at 1 mg/kg, iv; type: ADME, organism-based, Macaca fascicularis; conditions: in vivo; method in brief: as §4
# Homo sapiens [13] = organism: Homo sapiens; experiment: Inhibition of human PDE4 using [3H]cAMP at 10 uM
# Cytochrome P450 3A4 = Cytochrome P450 3A4 (Homo sapiens, UniProt P08684); experiment: Inhibition of CYP3A4 (unknown origin); type: ADME
# [14] = Volume of distribution at steady state in rat at 1 mg/kg, iv; type: ADME, organism-based; conditions: in vivo, read-out: Vdss
# Method in brief: (§5)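 Full PK in rat, dog and cynomolgus monkey. Oral arm: phosphate prodrug at 10 mg/kg parent-equivalent in Methocel:Tween80:water (0.5:0.1:99.4). Intravenous arm: parent at 1 mg/kg in PEG400:DMAC:water (70:5:25). n = 3 per species; individual Tmax values reported for dog and monkey.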
# Rattus norvegicus [15] = experiment: Antiobesity activity in pair-fed DIO Sprague-Dawley rat model assessed as reduction in caloric intake at 3 mg/kg, po qd for 28 days relative to vehicle control; type: functional; parameters: scale not given: the % may be the effect or the level left; method in brief: as §1
# [16] = Cardiotoxicity in anesthetized rabbit assessed as effect on heart rate; type: toxicity, tissue-based, Oryctolagus cuniculus; method in brief: as §2
# [17] = Lipophilicity, log P of the compound at pH 7 by HPLC analysis; type: physicochemical; conditions: buffer
# Method in brief: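 LogP determined by HPLC at pH 7.0.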
# [18] = Half life in rat at 1 mg/kg, iv; type: ADME, organism-based; conditions: in vivo; method in brief: as §4
# hERG (KCNH2) = hERG (KCNH2) (Homo sapiens, UniProt Q12809); experiment: Inhibition of human ERG at 10 uM
# Method in brief: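 In vitro ion-channel inhibition measured at 10 µM against hERG, Na (4 Hz) and L-type Ca channels; read-out is percent inhibition.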
# Cytochrome P450 2C9 = Cytochrome P450 2C9 (Homo sapiens, UniProt P11712); experiment: Inhibition of CYP2C9 (unknown origin); type: ADME
# Method in brief: (§6)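 CYP1A2, 2C8, 2C9, 2C19, 2D6 and 3A4 tested for inhibition, with 40 µM as the top tested limit.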
# Cytochrome P450 2C19 = Cytochrome P450 2C19 (Homo sapiens, UniProt P33261); experiment: Inhibition of CYP2C19 (unknown origin); type: ADME; method in brief: as §6
# [19] = Clearance rat at 1 mg/kg, iv; type: ADME, organism-based; conditions: in vivo; method in brief: as §4
# [20] = target: Melanin-concentrating hormone receptor 1 (Homo sapiens, UniProt Q99705); experiment: Antagonist activity at human MCHR1 expressed in HEK293 cells assessed as inhibition of MCH-stimulated calcium flux measured after 15 mins by FLIPR assay; type: functional, cell-based
# [21] = Half life in cynomolgus monkey at 1 mg/kg, iv; type: ADME, organism-based, Macaca fascicularis; conditions: in vivo; method in brief: as §4
# [22] = Solubility of the compound in phosphate buffer at pH 6.4; type: physicochemical
# Method in brief: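 Solubility of parent compounds and prodrugs measured in 50 mM phosphate buffer, pH 6.4.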
# Cytochrome P450 2D6 = Cytochrome P450 2D6 (Homo sapiens, UniProt P10635); experiment: Inhibition of CYP2D6 (unknown origin); type: ADME
# [23] = Cardiotoxicity in anesthetized rabbit assessed as effect on mean arterial blood pressure; type: toxicity, tissue-based, Oryctolagus cuniculus; method in brief: as §2
# [24] = Volume of distribution at steady state in cynomolgus monkey at 1 mg/kg, iv; type: ADME, organism-based, Macaca fascicularis; conditions: in vivo, read-out: Vdss; method in brief: as §5
# Rattus norvegicus [25] = experiment: Antiobesity activity in pair-fed DIO Sprague-Dawley rat model assessed as reduction in caloric intake at 1 mg/kg, po qd for 28 days relative to vehicle control; type: functional; parameters: scale not given: the % may be the effect or the level left; method in brief: as §1
# [26] = AUC in dog at 1 mg/kg, iv; type: ADME, organism-based, Canis lupus familiaris; conditions: in vivo; method in brief: as §4
# Rattus norvegicus [27] = experiment: Toxicity in DIO Sprague-Dawley rat assessed as biliary lesion formation at 10 mg/kg, po qd for 4 days; type: organism-based; conditions: in vivo, 96 h
# Cytochrome P450 2C8 = target: T1, Cytochrome P450 2C8 (Homo sapiens, UniProt P10632); experiment: Inhibition of CYP2C8 (unknown origin); type: ADME; method in brief: as §6
# T1 sequence (P10632 whole entry): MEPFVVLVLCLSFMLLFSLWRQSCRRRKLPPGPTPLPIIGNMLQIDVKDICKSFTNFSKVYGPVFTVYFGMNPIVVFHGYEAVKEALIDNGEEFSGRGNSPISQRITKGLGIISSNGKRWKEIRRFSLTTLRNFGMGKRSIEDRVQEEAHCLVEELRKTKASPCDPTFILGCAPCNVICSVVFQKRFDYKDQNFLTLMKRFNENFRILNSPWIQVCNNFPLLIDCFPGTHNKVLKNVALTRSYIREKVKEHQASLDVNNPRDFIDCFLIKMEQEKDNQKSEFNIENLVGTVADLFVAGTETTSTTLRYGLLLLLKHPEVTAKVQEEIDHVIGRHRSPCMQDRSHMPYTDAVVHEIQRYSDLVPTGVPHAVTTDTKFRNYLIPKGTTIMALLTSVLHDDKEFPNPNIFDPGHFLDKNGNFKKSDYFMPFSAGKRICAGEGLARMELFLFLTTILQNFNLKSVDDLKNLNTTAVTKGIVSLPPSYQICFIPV
# [28] = Metabolic stability in human liver microsomes assessed as compound remaining at 3 uM measured after 10 min; type: ADME; conditions: read-out: Stability; method in brief: as §3
# Sequence of Melanin-concentrating hormone receptor 1 (Rattus norvegicus, UniProt P97639) (P97639 whole entry): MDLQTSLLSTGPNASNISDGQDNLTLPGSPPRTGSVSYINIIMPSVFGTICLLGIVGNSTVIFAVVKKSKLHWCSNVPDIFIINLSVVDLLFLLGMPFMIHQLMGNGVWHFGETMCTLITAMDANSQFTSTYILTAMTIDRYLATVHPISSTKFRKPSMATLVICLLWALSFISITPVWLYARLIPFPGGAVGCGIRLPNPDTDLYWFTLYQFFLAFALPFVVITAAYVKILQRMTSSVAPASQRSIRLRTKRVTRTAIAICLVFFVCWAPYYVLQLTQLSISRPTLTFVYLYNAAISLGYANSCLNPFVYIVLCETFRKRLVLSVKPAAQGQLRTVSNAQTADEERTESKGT
# Sequence of Cytochrome P450 2C19 (P33261 whole entry): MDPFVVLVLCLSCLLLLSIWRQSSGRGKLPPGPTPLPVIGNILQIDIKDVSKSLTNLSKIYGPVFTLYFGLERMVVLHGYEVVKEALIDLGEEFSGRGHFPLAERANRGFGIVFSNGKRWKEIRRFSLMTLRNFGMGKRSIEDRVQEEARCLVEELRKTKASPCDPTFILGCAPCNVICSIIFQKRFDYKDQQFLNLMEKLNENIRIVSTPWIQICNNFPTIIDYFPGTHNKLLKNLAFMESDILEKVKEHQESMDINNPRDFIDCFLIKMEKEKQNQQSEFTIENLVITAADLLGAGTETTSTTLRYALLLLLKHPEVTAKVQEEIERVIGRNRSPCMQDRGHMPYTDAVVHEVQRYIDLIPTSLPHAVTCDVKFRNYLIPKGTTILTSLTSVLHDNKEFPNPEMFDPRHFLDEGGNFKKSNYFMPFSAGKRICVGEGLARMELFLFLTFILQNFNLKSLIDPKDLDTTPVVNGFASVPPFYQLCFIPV
# Sequence of Cytochrome P450 2C9 (P11712 whole entry): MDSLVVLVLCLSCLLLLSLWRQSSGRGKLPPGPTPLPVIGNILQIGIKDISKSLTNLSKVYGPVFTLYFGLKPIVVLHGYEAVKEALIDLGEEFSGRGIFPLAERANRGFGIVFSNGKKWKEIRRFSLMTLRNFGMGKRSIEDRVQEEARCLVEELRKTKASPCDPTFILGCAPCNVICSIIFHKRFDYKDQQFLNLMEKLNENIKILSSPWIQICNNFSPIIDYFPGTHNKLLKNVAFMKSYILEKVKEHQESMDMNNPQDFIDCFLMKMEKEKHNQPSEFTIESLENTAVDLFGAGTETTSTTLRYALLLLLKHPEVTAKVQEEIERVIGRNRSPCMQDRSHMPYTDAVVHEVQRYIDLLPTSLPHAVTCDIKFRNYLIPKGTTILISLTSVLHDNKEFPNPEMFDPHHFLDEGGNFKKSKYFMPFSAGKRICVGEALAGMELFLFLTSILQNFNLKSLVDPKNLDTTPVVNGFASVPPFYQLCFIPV
# Sequence of Cytochrome P450 3A4 (P08684 whole entry): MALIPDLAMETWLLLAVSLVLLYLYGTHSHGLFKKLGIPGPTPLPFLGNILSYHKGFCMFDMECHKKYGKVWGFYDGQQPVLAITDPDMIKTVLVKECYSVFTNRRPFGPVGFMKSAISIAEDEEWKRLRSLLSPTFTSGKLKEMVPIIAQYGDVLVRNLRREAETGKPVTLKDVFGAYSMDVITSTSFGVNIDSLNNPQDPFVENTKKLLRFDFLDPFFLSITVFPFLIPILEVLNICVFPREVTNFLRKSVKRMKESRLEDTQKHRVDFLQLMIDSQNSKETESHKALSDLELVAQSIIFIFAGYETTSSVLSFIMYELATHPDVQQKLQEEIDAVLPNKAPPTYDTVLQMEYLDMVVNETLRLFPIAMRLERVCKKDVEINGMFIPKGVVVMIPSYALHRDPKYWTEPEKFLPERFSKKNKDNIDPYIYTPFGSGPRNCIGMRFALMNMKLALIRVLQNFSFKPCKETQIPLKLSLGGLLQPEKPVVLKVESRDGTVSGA
# Sequence of Cytochrome P450 2D6 (P10635 whole entry): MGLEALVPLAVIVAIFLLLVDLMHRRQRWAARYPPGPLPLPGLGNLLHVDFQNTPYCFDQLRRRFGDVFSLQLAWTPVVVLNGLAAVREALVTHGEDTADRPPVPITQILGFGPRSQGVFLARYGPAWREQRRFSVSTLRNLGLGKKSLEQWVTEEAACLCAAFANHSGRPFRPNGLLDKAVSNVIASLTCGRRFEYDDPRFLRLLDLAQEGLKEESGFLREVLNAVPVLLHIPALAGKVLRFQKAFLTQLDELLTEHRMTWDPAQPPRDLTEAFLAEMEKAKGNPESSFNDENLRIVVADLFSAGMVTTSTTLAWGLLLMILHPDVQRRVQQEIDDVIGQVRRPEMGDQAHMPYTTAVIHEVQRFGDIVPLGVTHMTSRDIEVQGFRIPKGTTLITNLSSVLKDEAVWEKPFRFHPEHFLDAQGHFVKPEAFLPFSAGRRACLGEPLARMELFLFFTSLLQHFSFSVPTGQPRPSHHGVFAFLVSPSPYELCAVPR
# Sequence of hERG (KCNH2) (Q12809 whole entry): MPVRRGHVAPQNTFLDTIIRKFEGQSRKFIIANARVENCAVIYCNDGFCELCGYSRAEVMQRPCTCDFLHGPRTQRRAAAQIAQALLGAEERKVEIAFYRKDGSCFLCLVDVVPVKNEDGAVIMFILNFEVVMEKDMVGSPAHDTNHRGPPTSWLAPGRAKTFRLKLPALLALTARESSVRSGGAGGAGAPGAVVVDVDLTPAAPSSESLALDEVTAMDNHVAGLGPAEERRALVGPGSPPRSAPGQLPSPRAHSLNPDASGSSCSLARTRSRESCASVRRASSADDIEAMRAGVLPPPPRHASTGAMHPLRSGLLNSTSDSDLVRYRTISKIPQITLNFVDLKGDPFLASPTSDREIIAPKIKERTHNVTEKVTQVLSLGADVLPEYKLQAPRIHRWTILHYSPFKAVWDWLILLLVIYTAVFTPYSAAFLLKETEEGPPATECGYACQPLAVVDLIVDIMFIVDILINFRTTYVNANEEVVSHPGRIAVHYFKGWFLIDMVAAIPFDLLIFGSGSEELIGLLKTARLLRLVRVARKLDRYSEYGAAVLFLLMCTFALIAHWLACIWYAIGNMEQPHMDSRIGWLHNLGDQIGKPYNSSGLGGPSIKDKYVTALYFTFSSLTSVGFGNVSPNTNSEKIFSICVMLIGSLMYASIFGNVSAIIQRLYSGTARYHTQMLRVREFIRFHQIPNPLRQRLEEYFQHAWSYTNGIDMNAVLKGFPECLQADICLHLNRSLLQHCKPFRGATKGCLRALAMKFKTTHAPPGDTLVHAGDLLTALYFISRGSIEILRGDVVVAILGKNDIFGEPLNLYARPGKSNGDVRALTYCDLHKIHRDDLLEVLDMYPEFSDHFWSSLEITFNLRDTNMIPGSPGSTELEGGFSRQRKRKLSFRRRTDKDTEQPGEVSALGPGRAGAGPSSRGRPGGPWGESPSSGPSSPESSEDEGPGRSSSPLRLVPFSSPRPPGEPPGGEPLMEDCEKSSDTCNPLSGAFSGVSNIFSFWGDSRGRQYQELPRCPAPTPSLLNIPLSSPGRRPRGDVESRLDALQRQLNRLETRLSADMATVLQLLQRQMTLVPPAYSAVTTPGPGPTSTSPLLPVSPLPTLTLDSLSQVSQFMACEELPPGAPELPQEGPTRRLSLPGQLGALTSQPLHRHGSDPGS
# Sequence of Melanin-concentrating hormone receptor 1 (Homo sapiens, UniProt Q99705) (Q99705 whole entry): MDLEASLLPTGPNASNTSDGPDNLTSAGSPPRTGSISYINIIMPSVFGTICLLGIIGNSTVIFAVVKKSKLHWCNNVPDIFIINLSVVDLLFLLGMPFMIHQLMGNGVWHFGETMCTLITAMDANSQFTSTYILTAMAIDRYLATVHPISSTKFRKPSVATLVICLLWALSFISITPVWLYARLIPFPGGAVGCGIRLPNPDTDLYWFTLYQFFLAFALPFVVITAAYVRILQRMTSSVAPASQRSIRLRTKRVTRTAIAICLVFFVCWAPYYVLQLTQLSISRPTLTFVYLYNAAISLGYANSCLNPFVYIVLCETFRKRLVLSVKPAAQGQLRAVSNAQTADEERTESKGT
smiles,measurement,setting,value
COc1cc(-n2cnc3cc(-c4ccc(Cl)cc4)sc3c2=O)ccc1OCC1(O)CC(F)(F)C1,Ki,[1],11.5 nM
same,Activity,Rattus norvegicus [2],4.2%
same,fraction unbound at 96 h,[3],< 0.02
same,Activity,[4],Non-Toxic
same,"remaining at 10 min, 3 µM",[5],95%
same,Ki,[6],16.9 nM
same,Activity,Rattus norvegicus [7],4.1%
same,Activity,[8],Non-Toxic
same,clearance,[9],6.9 mL/min/kg
same,inhibition,Homo sapiens [10],21%
same,"remaining at 10 min, 3 µM",[11],100%
same,AUC,[12],22.1 µM·h
same,inhibition,Homo sapiens [13],68%
same,INH,Cytochrome P450 3A4,> 40 µM
same,Vd,[14],4.1 L/kg
same,Activity,Rattus norvegicus [15],14.7%
same,Activity,[16],Non-Toxic
same,logP,[17],4.8
same,half-life,[18],> 24 h
same,inhibition at 10 µM,hERG (KCNH2),43%
same,INH,Cytochrome P450 2C9,> 40 µM
same,INH,Cytochrome P450 2C19,> 40 µM
same,clearance,[19],0.9 mL/min/kg
same,Kb,[20],117 nM
same,half-life,[21],37 h
same,solubility,[22],< 1 µg/mL
same,INH,Cytochrome P450 2D6,> 40 µM
same,Activity,[23],Non-Toxic
same,Vd,[24],5.4 L/kg
same,Activity,Rattus norvegicus [25],14.3%
same,AUC,[26],5.2 µM·h
same,Activity,Rattus norvegicus [27],Non-Toxic
same,INH,Cytochrome P450 2C8,> 40 µM
same,"remaining at 10 min, 3 µM",[28],90%
